Experimental data from publication PMC9734322 (Inflammation Research, 2022).

How the values were obtained:
[1] = system: calcium-dependent coagulation cascade factors (plasma); assay: Plasma recalcification time test; assay type: biochemical, human; details: control 196.9 ± 9 s
Procedure, shortened: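 Pooled citrated plasma from healthy donors (100 µL) was incubated with saline or test compound for 10 min at 37 °C. CaCl₂ was added (12.5 mM final) and clotting time recorded in a coagulometer. Mean ± SEM.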

[2] = system: extrinsic pathway and common pathways of the coagulation cascade (plasma); assay: Prothrombin time test; assay type: biochemical, human; details: control 15 ± 2 s
[3] = system: initiation or propagation pathway of the coagulation cascade (plasma); assay: Activated partial thromboplastin time; assay type: biochemical, human; details: control 41.3 ± 0.7 s
[4] = system: carrageenan-induced peritonitis; assay: Carrageenan-induced peritonitis, total and differential leukocyte count; assay type: in vivo, mice; details: for % Mononuclear cells / % Neutrophils: mean ± SD
Procedure, shortened: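 Mice were pretreated i.p. (100 µL) with test compound or dexamethasone 10 mg/kg, then given carrageenan 10 mg/kg i.p. 1 h later; PBS pH 7.4 served as negative control. Peritoneal fluid was collected 3 h after first administration. Total leukocytes were counted in a Neubauer chamber. Slides were methanol-fixed 5 min and Giemsa-stained 15–20 min; 100 cells were counted per slide. Three experiments on different days; mean ± SD; ANOVA/Tukey.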

[5] = system: P2X7R; details: ATP concentration required for activation; cited from earlier work
[6] = system: ATP-induced paw edema; assay: ATP-induced paw edema assay; assay type: in vivo, mice (Swiss Webster); details: 10 mM ATP subplantar, phlogistic agent
Procedure, shortened: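 Male Swiss Webster mice (~30 g) were given test compound at 100, 500 or 1000 ng/kg i.p. 1 h before ATP (10 mM/paw subplantar, 20 µL), with 0.9% NaCl in the contralateral paw. Diclofenac 10 mg/kg i.p. was the positive control and saline the negative control. Paw volume was read by plethysmometer 60 min after ATP. Three experiments on different days; mean ± SD; one-way ANOVA/Tukey.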

[7] = system: platelet-rich plasma (PRP); details: 1 µM, ADP 15 µM
[8] = pretreatment, then carrageenan 10 mg/kg 1 h later
[9] = substance alone, 10 mg/kg as printed, differential count of 100 cells

Compound | plasma recalcification clotting time ([1]; 1 µM) [s] | plasma recalcification clotting time ([1]; 10 µM) [s] | prothrombin time ([2]; 1 µM) [s] | prothrombin time ([2]; 10 µM) [s] | clotting time in the aPTT test ([3]; 1 µM) [s] | clotting time in the aPTT test ([3]; 10 µM) [s] | % Mononuclear cells [4, 9] | % Neutrophils [4, 9] | also measured
O=C1CN=C(c2cccc(Br)c2)c2oc3ccccc3c2N1 [5-BDBD] | 204.6 ± 9 | 195 ± 7 | 15.4 ± 0.7 | 15.7 ± 0.5 | 41.9 ± 0.6 | 42.5 ± 0.8 |  |  | 
C[C@@H]1C[C@H]2[C@@H]3CCC4=CC(=O)C=C[C@]4(C)[C@@]3(F)[C@@H](O)C[C@]2(C)[C@@]1(O)C(=O)CO [dexamethasone] |  |  |  |  |  |  | 90 ± 6ª % | 9 ± 7ª % | carrageenan-induced increase in white blood cells ([4]; dexamethasone 10 mg/kg i.p. pretreatment): reversed; % Mononuclear cells [4, 8]: 72 ± 9ª %; % Neutrophils [4, 8]: 27 ± 9ª^,g %
Nc1ncnc2c1ncn2[C@@H]1O[C@H](COP(=O)(O)OP(=O)(O)OP(=O)(O)O)[C@@H](O)[C@H]1O [ATP] |  |  |  |  |  |  |  |  | EC50 [5]: ≥ 100 µM; increase in paw edema compared to the saline group [6]: 30%
carrageenan |  |  |  |  |  |  | 28 ± 8% | 67 ± 10% | 
COC(=O)[C@H](c1ccccc1Cl)N1CCc2sccc2C1 [clopidogrel] |  |  |  |  |  |  |  |  | ADP-induced platelet aggregation [7]: inhibited ADP-induced platelet aggregation
COc1cc(S(=O)(=O)O)cc2cc(S(=O)(=O)O)c(NC(=O)c3ccc(C)c(NC(=O)c4cccc(NC(=O)Nc5cccc(C(=O)Nc6cc(C(=O)Nc7cc8c(OC)cc(S(=O)(=O)O)cc8cc7S(=O)(=O)O)ccc6C)c5)c4)c3)cc12 [NF770] | 200.4 ± 12 | 198 ± 8 | 15.5 ± 1 | 15.7 ± 1 | 40.9 ± 1 | 42.2 ± 1 |  |  | 
